Rows were chosen to be rich in hits. Some 2.6% of all compounds tested hit in one or more screens of this group.
MITF TRPM1 HTS: activators of MITF-driven TRPM1 promoter reporter, primary screen, cell-based, SK-MEL-5, luciferase, single point. hit rate 0.75% among 300,000. SK-MEL-5 TRPM1-promoter luciferase, 24 h; % of positive control, neutral wells = 0. activation, % at 12.5 µM;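 active = mean activation of at least 80% with every replicate also reaching 80%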;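 note: 0% = neutral control wells and 100% = parthenolide positive control wells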
Xi reactivation: activators of inactive X chromosome reactivation, primary screen, imaging, XiGFP fibroblasts, GFP high-content imaging, set 2; hit rate 0.055% among 360,000; activation, % at 7.58 µM; XiGFP mouse fibroblasts, % GFP-positive cells imaging, 3 d; cells co-treated with 5-aza-dC sensitizer; scaled so ellipticine positive control = 100%; AID 743238, 2013;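 active = mean normalized replicate activation at least 10% and every replicate at or above 10%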;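 note: 0% = median of on-plate neutral control wells and 100% = ellipticine 6 µM median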
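Schedule: 3 d treatment, 15 min room-temperature fixation; system: 68-5-11 XiGFP fibroblast line; buffer or medium: DMEM plus 5-aza-dC sensitizer; control set: ellipticine 6 µM positive control; compound: one concentration, pinned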
esBAF inh: Bmi1 luciferase reporter increase in mESCs, primary screen, esBAF inhibitor project, mouse ES cells, Bmi1 luciferase knock-in, single point. hit rate 2% among 350,000. reporter increase, % at 12.5 µM. 24 h; 100% = twice the neutral-well signal; in the data active = activation above about 40%;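 note: 0% = median of the plate's neutral control wells and 100% = double that signal; a rise in the Bmi1 reporter signal indicates esBAF inhibition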
Vif imaging: HIV Vif self-association inhibitors, primary screen, imaging, HEK293T, single point. HEK293T cells, Vif self-association by quenched fluorescence, 24 h. inhibition, % at 7.49 µM. hit rate 0.35% among 340,000. AID 602346, 2012; in the data active = inhibition above about 50%, passing the limit was not always enough
Wnt bcat act: Wnt/beta-catenin pathway activators, primary screen, cell-based, plate reader, single point; activation, % at 9.35 µM; Wnt/beta-catenin reporter cell assay, activator; hit rate 1.2% among 300,000; in the data active = activation above about 30%, passing the limit was not always enough;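 note: 0% = neutral control wells and 100% = positive control wells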
* = called active by the depositor; i = inactive; u = inconclusive; x = no result given.

SMILES	MITF TRPM1 HTS	Xi reactivation	esBAF inh	Vif imaging	Wnt bcat act
N#Cc1c(-c2cccs2)cc(-c2cccs2)[nH]c1=O	x	0	x	51*	5
O=[N+]([O-])c1ccccc1N/N=C/c1c[nH]c2ccccc12	15	x	43*	x	x
COc1cccc(-c2cnc3c(c2)C(=O)N([C@H](C)CO)C[C@@H](C)[C@@H](CN(C)CC2CC2)O3)c1	x	-1	x	x	x
Cc1nn(CCOc2ccccc2)c(=O)n1-c1c(F)cccc1F	x	x	u	3	60*
COc1ccc(C(O)c2ncc(-c3cccc(OC)c3)[nH]2)cc1 (centres undefined)	x	0	4	x	-1
COc1ccc(CN(C)C[C@@H]2Oc3ccc(NS(=O)(=O)c4c(C)noc4C)cc3CC(=O)N([C@@H](C)CO)C[C@@H]2C)cc1	x	0	2	x	x
C=CCOC(=O)C1=C[C@@H](c2ccc(Br)cc2)C[C@@H](OCCCCO)O1	-11	0	16	51*	1
CCCCc1ccc(NC(=O)Nc2cccnc2)cc1	62	0	51*	12	12
COc1ccc(NC2=Nc3ccccc3CC2)cc1	91*	x	9	-2	39*
COC(=O)c1ccccc1OCCOc1ccccc1C(=O)OC	-12	x	-7	-5	-1
COc1cccc(/C=N/N2CCN(c3ccccc3OC)CC2)c1	108*	x	u	10	x
COc1ccc(N2C(=O)c3ccccc3NC23CCCCC3)cc1	99*	x	-24	-6	28
Cc1sc2ncnc(N/N=C/c3cccc(O)c3)c2c1C	70	0	x	1	x
O=C(Nc1cccc(Cl)c1)N[C@@H]1CC[C@H](CCNC(=O)C2CCC2)O[C@H]1CO	x	1	1	x	x
COc1ccc2c3c(n(C)c2c1)[C@H](CO)N(C(=O)c1ccccc1)CC31CN(CC2CC2)C1	x	0	x	x	x
CC(C)NC(=O)N[C@@H]1CC[C@H](CC(=O)O)O[C@@H]1CO	x	0	2	x	x
CCSc1nnc(NC(=O)COc2ccccc2[N+](=O)[O-])s1	22	0	49*	6	5
Cc1ccnc(NC(=O)c2ccc([N+](=O)[O-])s2)c1	-27	0	29	-12	42*
Cc1noc(C)c1S(=O)(=O)N(C)C[C@@H]1Oc2c(NC(=O)c3ccc(-c4nccs4)cc3)cccc2C(=O)N([C@@H](C)CO)C[C@H]1C	x	0	-10	x	x
C[C@@H]1CN([C@H](C)CO)C(=O)c2c(c3ccccc3n2C)-c2ccccc2CO[C@@H]1CN(C)C(=O)Nc1ccc2c(c1)OCO2	x	0	3	2	-2
CC(=O)c1ccc(NCC2COc3ccccc3O2)c([N+](=O)[O-])c1 (centres undefined)	64	0	72*	-9	76*
CCN(CC)C(=O)c1sc(NC(=O)c2ccc(Br)o2)c(C(=O)OC)c1C	1	x	3	-22	-2
N#C/C(=C(/O)CN1CCCCC1)c1nc(-c2ccc(Cl)cc2)cs1	38	x	60*	-1	x
Cc1noc(C)c1S(=O)(=O)Nc1ccc2c(c1)CC(=O)N([C@H](C)CO)C[C@H](C)[C@@H](CN(C)S(=O)(=O)c1cccs1)O2	x	-1	2	x	x
CC(=O)c1sc(NC(=O)c2ccccc2F)nc1-c1ccccc1	88*	0	x	-1	0
SMILES	MITF TRPM1 HTS	Xi reactivation	esBAF inh	Vif imaging	Wnt bcat act
O=C(Nc1ccc(Br)cn1)c1ccc2ccccc2c1	x	0	56*	2	17
CCN1/C(=C\C=C(C(C)=O)C(C)=O)Sc2ccccc21	30	0	x	5	-2
CN(CC(=O)N1CCCCCC1)S(=O)(=O)c1ccccc1	x	0	57*	-4	20
C[C@@H]1CN([C@@H](C)CO)C(=O)c2cc(NC(=O)c3ccccc3)ccc2O[C@@H](C)CCCCO[C@@H]1CN(C)Cc1ccc2c(c1)OCO2	x	-1	0	x	x
Cc1nn(-c2ccc3ccccc3c2)c(=O)c2ccccc12	55	0	x	9	61*
O=C(C[C@H]1CC[C@H](NC(=O)c2ccncc2)[C@H](CO)O1)NCc1ccncn1	x	0	x	x	x
O=C(/C=C/c1cccs1)Nc1ccc([N+](=O)[O-])cc1	68	0	x	2	31*
O=C(NCC(c1ccco1)N1CCOCC1)c1c(F)cccc1F (centres undefined)	-3	0	x	3	0
